Assay results as given in ChEMBL document CHEMBL4000190, “Novel trifluoromethylated 9-amino-3,4-dihydroacridin-1(2H)-ones act as covalent poisons of human topoisomerase IIα” (Bioorg Med Chem Lett, 2017).
Active and inactive are the calls of the source. The rule behind the calls is not given here.

Columns and labels:
[1] = target: DNA topoisomerase 2-alpha (Homo sapiens) (UniProt P11388); experiment: Inhibition of recombinant human topoisomerase-2alpha mediated DNA ligation expressed in Saccharomyces cerevisiae JEL1 harboring topoisomerase1 deletion mutant at 1 mM measured after 6 mins by ethidium bromide staining based agarose gel electrophoresis
Chain of DNA topoisomerase 2-alpha (Homo sapiens) (P11388 whole entry, the tested form may be a part): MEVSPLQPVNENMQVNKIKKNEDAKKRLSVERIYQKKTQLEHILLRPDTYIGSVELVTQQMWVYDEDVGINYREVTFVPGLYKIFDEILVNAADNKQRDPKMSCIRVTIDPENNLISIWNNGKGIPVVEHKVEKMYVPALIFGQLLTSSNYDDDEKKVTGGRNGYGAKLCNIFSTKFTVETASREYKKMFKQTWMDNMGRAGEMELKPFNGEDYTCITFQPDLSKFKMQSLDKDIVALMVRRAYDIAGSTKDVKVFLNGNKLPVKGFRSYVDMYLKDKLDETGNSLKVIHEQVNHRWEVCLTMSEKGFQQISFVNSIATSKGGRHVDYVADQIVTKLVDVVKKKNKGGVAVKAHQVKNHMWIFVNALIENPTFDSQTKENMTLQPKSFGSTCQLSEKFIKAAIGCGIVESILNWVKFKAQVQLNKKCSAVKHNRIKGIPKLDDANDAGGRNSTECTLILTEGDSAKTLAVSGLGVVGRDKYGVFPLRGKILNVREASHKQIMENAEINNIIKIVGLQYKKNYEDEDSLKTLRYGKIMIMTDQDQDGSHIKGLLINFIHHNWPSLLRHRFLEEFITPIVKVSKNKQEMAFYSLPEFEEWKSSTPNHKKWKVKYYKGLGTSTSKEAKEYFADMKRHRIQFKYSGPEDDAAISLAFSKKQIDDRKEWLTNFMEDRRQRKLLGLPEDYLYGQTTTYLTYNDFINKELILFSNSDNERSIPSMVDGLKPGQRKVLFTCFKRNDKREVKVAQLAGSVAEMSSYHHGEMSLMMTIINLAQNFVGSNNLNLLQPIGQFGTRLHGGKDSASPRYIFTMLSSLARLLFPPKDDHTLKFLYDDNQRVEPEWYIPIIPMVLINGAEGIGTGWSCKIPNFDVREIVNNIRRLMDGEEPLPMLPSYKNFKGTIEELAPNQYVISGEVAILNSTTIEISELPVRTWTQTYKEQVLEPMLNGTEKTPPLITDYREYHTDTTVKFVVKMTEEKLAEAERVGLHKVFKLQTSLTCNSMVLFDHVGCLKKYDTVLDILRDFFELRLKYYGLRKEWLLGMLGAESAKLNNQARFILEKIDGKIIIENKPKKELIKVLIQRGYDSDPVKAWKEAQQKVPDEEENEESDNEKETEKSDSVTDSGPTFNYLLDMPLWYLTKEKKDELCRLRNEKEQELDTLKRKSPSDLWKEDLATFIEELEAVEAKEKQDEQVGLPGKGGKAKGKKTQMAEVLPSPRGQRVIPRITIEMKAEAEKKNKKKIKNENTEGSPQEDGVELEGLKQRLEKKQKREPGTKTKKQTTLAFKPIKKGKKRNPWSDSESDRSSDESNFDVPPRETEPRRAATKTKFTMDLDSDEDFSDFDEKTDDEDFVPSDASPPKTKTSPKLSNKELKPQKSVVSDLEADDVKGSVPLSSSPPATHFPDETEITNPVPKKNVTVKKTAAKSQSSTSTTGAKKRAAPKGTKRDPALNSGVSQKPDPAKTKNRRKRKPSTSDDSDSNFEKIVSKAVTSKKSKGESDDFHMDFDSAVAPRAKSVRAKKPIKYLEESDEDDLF
Procedure, shortened: (§1)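 Topoisomerase IIα-mediated DNA ligation measured with or without 1 mM compound; controls at 50 µM. Mean ± standard deviation of at least three independent experiments.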

[2] = target: DNA topoisomerase 2-alpha (Homo sapiens) (UniProt P11388); experiment: Poison activity at recombinant human topoisomerase-2alpha expressed in Saccharomyces cerevisiae JEL1 harboring topoisomerase1 deletion mutant assessed as concentration required to triple the level of DNA cleavage complex relative to basal level using supercoiled pBR322 DNA as substrate measured after 6 mins by ethidium bromide staining based agarose gel electrophoresis
Procedure, shortened: (§2)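 Enhancement of topoisomerase IIα-mediated double-stranded cleavage of negatively supercoiled DNA, measured over a compound concentration range. Cleavage is expressed relative to the baseline of enzyme without compound.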

[3] = target: DNA topoisomerase 2-alpha (Homo sapiens) (UniProt P11388); experiment: Poison activity at recombinant human topoisomerase-2alpha catalytic domain (431 to 1193 residues) assessed as increase in double stranded DNA cleavage at 1 mM using supercoiled pBR322 DNA as substrate measured after 6 mins by ethidium bromide staining based agarose gel electrophoresis
Procedure, shortened: (§3)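 Double-stranded DNA cleavage by full-length topoisomerase IIα and by the catalytic core (lacking N- and C-terminal domains), run in parallel. Compounds at 1 mM; controls at 50 µM; a no-compound baseline is included. Mean ± SD of ≥3 independent experiments.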

[4] = target: DNA topoisomerase 2-alpha (Homo sapiens) (UniProt P11388); experiment: Poison activity at recombinant human topoisomerase-2alpha expressed in Saccharomyces cerevisiae JEL1 harboring topoisomerase1 deletion mutant assessed as double stranded DNA cleavage using supercoiled pBR322 DNA as substrate at 1000 uM measured after 6 mins by ethidium bromide staining based agarose gel electrophoresis relative to control; procedure, shortened: as §2
[5] = target: DNA topoisomerase 2-alpha (Homo sapiens) (UniProt P11388); experiment: (§4) Poison activity at recombinant human topoisomerase-2alpha expressed in Saccharomyces cerevisiae JEL1 harboring topoisomerase1 deletion mutant assessed as increase in double stranded DNA cleavage up to 1000 uM using supercoiled pBR322 DNA as substrate measured after 6 mins by ethidium bromide staining based agarose gel electrophoresis relative to control; procedure, shortened: as §2
Bos taurus = species: Bos taurus; experiment: Activity at calf thymus DNA topoisomerase-1 assessed as DNA intercalation by measuring band shift at 1 mM using pBR322 DNA as substrate measured after 15 mins by ethidium bromide staining based agarose gel electrophoresis relative to control
Procedure, shortened: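 Topoisomerase I relaxation of negatively supercoiled DNA in the presence of compound. Intercalation is read as a shift of topoisomer bands toward the supercoiled position. Controls are DNA alone and DNA plus topoisomerase I without compound. Gel representative of three independent experiments.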

[6] = target: DNA topoisomerase 2-alpha (Homo sapiens) (UniProt P11388); experiment: as §4, with “at 1 mM” for “up to 1000 uM”, “substrate in presence of reducing agent DTT” for “substrate”, “electrophoresis” for “electrophoresis relative to control”
Procedure, shortened: (§5)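 Topoisomerase IIα DNA cleavage with 1 mM compound, run without and with 0.5 mM DTT. Controls are no-compound and 50 µM reactions. Mean ± standard deviation of at least three independent experiments.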

[7] = target: DNA topoisomerase 2-alpha (Homo sapiens) (UniProt P11388); experiment: as §4, with “at 1 mM” for “up to 1000 uM”, “substrate preincubated for 1 to 5 mins followed by substrate addition” for “substrate”, “electrophoresis” for “electrophoresis relative to control”
Procedure, shortened: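 Topoisomerase IIα was preincubated with 1 mM compound for 1–5 min, then the cleavage reaction was started by adding DNA. Cleavage was followed against preincubation time.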

[8] = target: DNA topoisomerase 2-alpha (Homo sapiens) (UniProt P11388); experiment: Poison activity at recombinant human topoisomerase-2alpha catalytic domain (431 to 1193 residues) assessed as increase in double stranded DNA cleavage at 50 uM using supercoiled pBR322 DNA as substrate measured after 6 mins by ethidium bromide staining based agarose gel electrophoresis; procedure, shortened: as §3
[9] = target: DNA topoisomerase 2-alpha (Homo sapiens) (UniProt P11388); experiment: Inhibition of recombinant human topoisomerase-2alpha mediated DNA ligation expressed in Saccharomyces cerevisiae JEL1 harboring topoisomerase1 deletion mutant at 50 uM measured after 6 mins by ethidium bromide staining based agarose gel electrophoresis; procedure, shortened: as §1
[10] = target: DNA topoisomerase 2-alpha (Homo sapiens) (UniProt P11388); experiment: as §4, with “at 50” for “up to 1000”, “substrate in presence of reducing agent DTT” for “substrate”, “electrophoresis” for “electrophoresis relative to control”; procedure, shortened: as §5

inhibition [1] | Activity (Bos taurus) | inhibition [9] | SMILES | Activity [2] [µM] | Activity [3] | Activity [4] [%] | fold change (FC) [5] | Activity [6] | Activity [7] | Activity [8] | Activity [10]
inactive | Active | – | Nc1c2c(nc3ccc(Br)cc13)CC(C(F)(F)F)CC2=O (stereo not given) | 90 | inactive | < 35 | 5.5 to 8.5 | inactive | Active | – | –
– | – | Active | COc1cc(NS(C)(=O)=O)ccc1Nc1c2ccccc2nc2ccccc12 | 8.5 | – | – | – | – | – | Active | Active
inactive | Active | – | Nc1c2c(nc3ccc(F)cc13)CC(C(F)(F)F)CC2=O (stereo not given) | 520 | inactive | < 35 | 5.5 to 8.5 | inactive | – | – | –
– | – | Active | COc1cc([C@@H]2c3cc4c(cc3[C@@H](O[C@@H]3O[C@@H]5CO[C@@H](C)O[C@H]5[C@H](O)[C@H]3O)[C@H]3COC(=O)[C@H]23)OCO4)cc(OC)c1O | 32 | – | – | – | – | – | – | –

Continued, compound first:

SMILES | inhibition [1] | Activity (Bos taurus) | inhibition [9] | Activity [2] [µM] | Activity [3] | Activity [4] [%] | fold change (FC) [5] | Activity [6] | Activity [7] | Activity [8] | Activity [10]
O=C1CC(C(F)(F)F)Cc2nc3ccccc3cc21 (stereo not given) | inactive | Active | – | > 1000 | – | – | 5.5 to 8.5 | – | – | – | –
Cc1ccc2c(N)c3c(nc2c1)CC(C(F)(F)F)CC3=O (stereo not given) | inactive | Active | – | 800 | inactive | – | – | inactive | Active | – | –
Nc1c2c(nc3ccccc13)CC(C(F)(F)F)CC2=O (stereo not given) | inactive | Active | – | 155 | inactive | – | 5.5 to 8.5 | inactive | Active | – | –
Nc1c2c(nc3ccc(Cl)cc13)CC(C(F)(F)F)CC2=O (stereo not given) | inactive | Active | – | 85 | inactive | < 35 | 5.5 to 8.5 | inactive | Active | – | –
c1ccc2nc3ccccc3cc2c1 | – | – | – | > 1000 | – | – | – | – | – | – | –
Nc1c2c(nc3ccc([N+](=O)[O-])cc13)CC(C(F)(F)F)CC2=O (stereo not given) | inactive | Active | – | > 1000 | – | – | – | – | – | – | –
